Source: ChEMBL document CHEMBL1949650, “Design, synthesis, computational and biological evaluation of some new hydrazino derivatives of DHA and pyranopyrazoles” (2012)
Active and inactive are the calls of the source. No cut-off for these calls is given here.

Columns and labels:
Mus musculus [1] = assay: Analgesic activity in Swiss albino mouse assessed as inhibition of acetic acid-induced writhing at 50 mg/kg, po administered 30 mins prior acetic acid-induction measured after 1 to 2 hrs by tail immersion method; assay type: functional, organism-based; parameters: dose 50 mg/kg
Mus musculus [2] = assay: Analgesic activity in Swiss albino mouse assessed as protection against acetic acid-induced wriths at 50 mg/kg, po administered 30 mins prior acetic acid challenge measured for 10 mins; assay type: functional
Summary of the method: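 Adult Swiss albino mice (20-25 g) were used, with N = 5 per group. Wriths were counted for 10 min, starting 5 min after acetic acid injection, on day 1 as each mouse's control. Next day, 50 mg/kg was given orally 30 min before acetic acid. Diclofenac sodium was the standard. Protection = […] × 100 from group means. Analysis: mean ± SEM, one-way ANOVA, Tukey-Kramer.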

Rattus norvegicus [3] = assay: Antiinflammatory activity in rat assessed as inhibition of carrageenan-induced paw oedema at 50 mg/kg after 4 hrs by plethysmography relative to controlchallenge by plethysmography; assay type: functional
Summary of the method: (§1)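 0.1 ml of 1% carrageenan was injected subplantar into the right hind paw. Paw volume was measured plethysmographically immediately and at 1, 2, 3 and 4 h; oedema is the volume difference. Test compounds were dosed at 50 mg/kg b.w., with diclofenac sodium 50 mg/kg as reference. Percent inhibition was calculated against the saline control group. N = 5, mean ± SEM, ANOVA.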

Rattus norvegicus [4] = assay: Antiinflammatory activity in rat assessed as inhibition of carrageenan-induced paw oedema at 50 mg/kg after 1 hr by plethysmography relative to control; assay type: functional; summary of the method: as §1
Rattus norvegicus [5] = assay: Antiinflammatory activity in rat assessed as inhibition of carrageenan-induced paw oedema at 50 mg/kg after 3 hrs by plethysmography relative to control; assay type: functional; summary of the method: as §1
Rattus norvegicus [6] = assay: Antiinflammatory activity in rat assessed as inhibition of carrageenan-induced paw oedema at 50 mg/kg after 2 hrs by plethysmography relative to control; assay type: functional; summary of the method: as §1
Mus musculus [7] = assay: Analgesic activity in Swiss albino mouse assessed as inhibition of acetic acid-induced writhing at 50 mg/kg, po administered 30 mins prior acetic acid-induction measured after 1 hr by tail immersion method; assay type: functional, organism-based; parameters: dose 50 mg/kg
Mus musculus [8] = assay: Analgesic activity in Swiss albino mouse assessed as inhibition of acetic acid-induced writhing at 50 mg/kg, po administered 30 mins prior acetic acid-induction measured after 2 hrs by tail immersion method; assay type: functional, organism-based; parameters: dose 50 mg/kg

Compound | Activity (Mus musculus [1]) | inhibition in vivo at 50 mg/kg (Mus musculus [2]) [%] | inhibition in vivo at 50 mg/kg (Rattus norvegicus [3]) [%] | inhibition in vivo at 50 mg/kg (Rattus norvegicus [4]) [%] | inhibition in vivo at 50 mg/kg (Rattus norvegicus [5]) [%] | inhibition in vivo at 50 mg/kg (Rattus norvegicus [6]) [%] | Activity (Mus musculus [7]) | Activity (Mus musculus [8])
Cc1cc2nn(-c3ccc(Br)cc3)c(C)c2c(=O)o1 | Active | 44.9 | 38.2 | 59.5 | 49.5 | 50.6 | – | –
CC(=O)c1c(NNc2nc3ccccc3s2)cc(C)oc1=O | Active | 65.3 | 49 | 64.6 | 54.5 | 58.4 | Active | –
Cc1cc2nn(-c3ccccc3)c(C)c2c(=O)o1 | Active | 50.2 | 43.1 | 57 | 52.5 | 55 | Active | –
CC(=O)c1c(NNc2nc(C)cc(C)n2)cc(C)oc1=O | – | 64.9 | 42.2 | 59.5 | 55.6 | 61.8 | Active | –
CC(=O)c1c(NNc2nc(-c3ccccc3)cs2)cc(C)oc1=O | – | 51.4 | 23.5 | 51.9 | 45.5 | 48.3 | – | Active
CC(=O)c1c(NNc2cc(C)c3ccccc3n2)cc(C)oc1=O | Active | 75 | 51 | 51.9 | 55.6 | 55 | Active | Active
CC(=O)c1c(NNc2ccc(Br)cc2)cc(C)oc1=O | – | 53.1 | 18.6 | 46.8 | 40.4 | 47.2 | – | –
Cc1ccc(-n2nc3cc(C)oc(=O)c3c2C)cc1 | – | 69.4 | 41.7 | 63.3 | 54 | 58.4 | – | Active
O=C(O)Cc1ccccc1Nc1c(Cl)cccc1Cl [DICLOFENAC SODIUM] | – | 77.5 | 66.7 | 70.9 | 69.7 | 67.4 | – | –
COc1ccc(-n2nc3cc(C)oc(=O)c3c2C)cc1 | – | 75.9 | 42.2 | 64.6 | 57.6 | 53.9 | – | –
CC(=O)c1c(NNc2ccc([N+](=O)[O-])cc2)cc(C)oc1=O | – | 47.3 | 44.1 | 53.2 | 45.5 | 55 | – | –
Cc1cc2nn(-c3nc(-c4ccccc4)cs3)c(C)c2c(=O)o1 | Active | 70.2 | 52.9 | 67.1 | 62.6 | 59.5 | – | –
Cc1cc2nn(-c3ccc(Cl)cc3)c(C)c2c(=O)o1 | – | 65.3 | 38.2 | 58.2 | 56.6 | 59.5 | – | –
CC(=O)c1c(NNc2ccccc2)cc(C)oc1=O | – | 49.8 | 52 | 59.5 | 55.6 | 57.3 | Active | –
CC(=O)c1c(NNc2ccc(Cl)cc2)cc(C)oc1=O | – | 75.1 | 28.4 | 54.4 | 58.6 | 57.3 | – | –
CC(=O)c1c(NNc2ccc(C)cc2)cc(C)oc1=O | – | 70.2 | 50 | 60.1 | 59.6 | 53.4 | Active | –
COc1ccc(NNc2cc(C)oc(=O)c2C(C)=O)cc1 | – | 59.2 | 24.5 | 50 | 44.4 | 49.4 | – | –
